From ChEMBL document CHEMBL5038608, “Design, synthesis, and biological evaluation of novel pyrrolidinone small-molecule Formyl peptide receptor 2 agonists” (Eur J Med Chem, 2021)
Converted amounts (≈) assume the structure as drawn. The source made the active and inactive calls. The calls are words filed in the database; no cut-off is given here.

Tests used:
[1] = Microsomal stability in mouse liver microsomes assessed as half life at 1 uM preincubated for 5 mins followed by NADPH regenerating system addition measured after 30 mins by LC-MS/MS analysis; assay type: ADME, Microsome; conditions: t1/2, time 35 min
Procedure, shortened: (§1)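 Human or mouse liver microsomes (0.2 mg/mL protein) with compound at 1 µM final, pre-incubated 5 min at 37 °C. Reaction started with NADPH generating solution and agitated at 37 °C, with samples quenched up to 30 min. Centrifuged; supernatant analysed in triplicate by LC-MS.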

[2] = Microsomal stability in human liver microsomes assessed as half life at 1 uM preincubated for 5 mins followed by NADPH regenerating system addition measured after 30 mins by LC-MS/MS analysis; assay type: ADME, Microsome; conditions: t1/2, time 35 min; procedure, shortened: as §1
[3] = target: T1, N-formyl peptide receptor 2 (Homo sapiens, UniProt P25090); assay: Agonist activity at FPRL1 (unknown origin) expressed in CHO-K1 cells assessed as stimulation of beta-arrestin recruitment incubated for 150 mins by beta-galactosidase based PathHunter assay; assay type: functional, cell-based; conditions: read-out: EC50
T1 sequence (P25090 whole entry): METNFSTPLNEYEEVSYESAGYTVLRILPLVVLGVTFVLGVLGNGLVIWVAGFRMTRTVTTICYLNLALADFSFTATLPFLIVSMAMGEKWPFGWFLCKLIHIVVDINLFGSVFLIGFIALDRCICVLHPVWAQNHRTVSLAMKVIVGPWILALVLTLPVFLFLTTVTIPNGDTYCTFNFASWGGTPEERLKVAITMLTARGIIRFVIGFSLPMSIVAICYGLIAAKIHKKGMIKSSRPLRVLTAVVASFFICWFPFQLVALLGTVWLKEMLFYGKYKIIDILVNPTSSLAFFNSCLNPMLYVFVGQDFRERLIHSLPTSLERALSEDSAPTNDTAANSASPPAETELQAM
Procedure, shortened: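 PathHunter CHO-K1 FPRL1 cells expressing β-gal enzyme-fragment complementation, 5000 cells/well, held overnight at 37 °C. Stimulated with half-log serial dilutions of compounds (10 mM stocks in PBS) for 150 min at 37 °C. High control was WKYMVm at 100 nM. Detection reagent added for 60 min at RT in the dark, then chemiluminescence read.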

[4] = target: T2, N-formyl peptide receptor 2 (Homo sapiens) (UniProt P25090); assay: Agonist activity at FPRL1 (unknown origin) expressed in CHO-K1 cells assessed as stimulation of beta-arrestin recruitment […] incubated for 150 mins by beta-galactosidase based PathHunter assay; assay type: functional, cell-based; conditions: filed as agonist
T2 sequence (whole entry): T1 sequence (P25090 whole entry)
Procedure, shortened: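 PathHunter CHO-K1 FPRL1 cells carry complementing β-galactosidase fragments. Plated at 5000/well, held 1 h RT, then overnight at 37 °C. Compounds were half-log serially diluted from 10 mM stocks in PBS. Stimulation 150 min at 37 °C; W-peptide (WKYMVm, 100 nM) was the high control. Detection reagent added for 60 min RT in the dark, with chemiluminescence read-out.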

[5] = target: T2, N-formyl peptide receptor 2 (Homo sapiens); assay: Agonist activity at FPRL1 (unknown origin) expressed in CHO-K1 cells assessed as increase in calcium mobilization […] incubated for 2.5 hrs by cellular based FLIPR assay; assay type: functional, cell-based; conditions: filed as agonist, time 0.067 hrs, in the assay text read “measured for 240 s” for “incubated for 2.5 hrs”
Procedure, shortened: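 CHO-K1 cells overexpressing human FPR2 (PathHunter FPRL1 line), plated at 20,000/well in F-12 with 10% FBS and held 1 h RT, then overnight at 37 °C. Calcium 6 dye loaded 2 h at 37 °C, then 30 min RT in the dark. Compounds were half-log serially diluted from 10 mM stocks in HBSS with 20 mM HEPES. Cytosolic Ca2+ rise read on FLIPR Tetra.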

[6] = Distribution coefficient, logD of compound at pH 7.4 by shake flask method based LC-MS/MS analysis; assay type: physicochemical; conditions: octanol/water, read-out: logD
Procedure, shortened: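 Shake-flask method: compound diluted from 10 mM DMSO stock into equal volumes of octanol and PBS, final concentration 100 µM. Shaken 12 h, then centrifuged. Both layers analysed in triplicate by LC-MS/MS (MRM, C8 UPLC). LogD = log10 of the octanol/buffer peak-area ratio.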

[7] = target: T1, N-formyl peptide receptor 2; assay: Agonist activity at FPRL1 (unknown origin) expressed in CHO-K1 cells assessed as increase in calcium mobilization incubated for 2.5 hrs by cellular based FLIPR assay; assay type: functional, cell-based; conditions: read-out: EC50
Procedure, shortened: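 CHO-K1 cells overexpressing hFPR2, plated at 20,000 cells/well in F-12 with 10% FBS and held overnight at 37 °C. Loaded with FLIPR Calcium 6 dye for 2 h at 37 °C, then 30 min at RT in the dark. Compounds were half-log serially diluted from 10 mM stocks in HBSS/20 mM HEPES. Cytosolic Ca2+ rise read on FLIPR Tetra. WKYMVm served as control.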

[8] = Kinetic solubility of compound in PBS at pH 7.4 by UV-VIS absorption spectrophotometry analysis; assay type: physicochemical; conditions: for solubility kinetic: PBS, read-out: Kinetic_solubility
Procedure, shortened: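 A 10 mM DMSO stock was diluted into PBS pH 7.4 at a target of 200 µM (final PBS:DMSO 98:2), in triplicate. Agitated 500 rpm for 90 min, then filtered. Filtrate diluted to PBS:DMSO 80:20 and its UV absorbance compared against a 200–6.75 µM standard series to give the concentration remaining in solution.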

[9] = target: T1, N-formyl peptide receptor 2; assay: Agonist activity at human FPR2 expressed in HEK293-A cells assessed as ERK phosphorylation level incubated for 5 mins by ELISA assay; assay type: functional, cell-based
Procedure, shortened: (§2)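 HEK293A cells stably transfected with human FPR1 or FPR2, seeded at 2 × 10⁴/well and grown 48 h. Serum-starved 3 h, then stimulated 5 min with compounds in serum-free DMEM, top concentration 30 µM, 1/3 serial dilutions. Lysed in ice-cold buffer; p-ERK1/2 (pT202/Y204) measured by SimpleStep ELISA (OD). Expressed as increment over basal.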

[10] = target: T2, N-formyl peptide receptor 2 (Homo sapiens); assay: Agonist activity at human FPR2 expressed in HEK293-A cells assessed as maximal ERK phosphorylation level at 30 uM incubated for 5 mins by ELISA assay; assay type: functional, cell-based; conditions: filed as agonist
Procedure, shortened: (§3)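 HEK293A cells stably transfected with human FPR1 or FPR2, in DMEM with 10% FCS, seeded 2×10⁴/well and grown 48 h. Serum-starved 3 h, then stimulated 5 min with compounds in serum-free DMEM (1/3 serial dilutions from top concentration). W peptide was the positive control. Lysed in ice-cold buffer. p-ERK1/2 (pT202/Y204) measured by ELISA OD and expressed as increment over basal per receptor.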

[11] = target: T3, fMet-Leu-Phe receptor (Homo sapiens) (UniProt P21462); assay: Agonist activity at human FPR1 expressed in HEK293-A cells assessed as maximal ERK phosphorylation level at 30 uM incubated for 5 mins by ELISA assay; assay type: functional, cell-based; procedure, shortened: as §3
T3 sequence (whole entry): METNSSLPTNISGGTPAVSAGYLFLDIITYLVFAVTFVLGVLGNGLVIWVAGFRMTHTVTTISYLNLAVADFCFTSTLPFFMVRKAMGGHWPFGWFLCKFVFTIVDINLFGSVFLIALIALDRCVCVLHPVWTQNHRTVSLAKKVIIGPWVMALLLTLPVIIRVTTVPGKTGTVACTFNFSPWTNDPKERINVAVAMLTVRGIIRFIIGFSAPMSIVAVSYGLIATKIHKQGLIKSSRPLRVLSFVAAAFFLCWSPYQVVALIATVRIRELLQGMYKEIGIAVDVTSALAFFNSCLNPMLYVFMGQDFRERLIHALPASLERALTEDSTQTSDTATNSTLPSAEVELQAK

[12] = target: T4, fMet-Leu-Phe receptor (Homo sapiens, UniProt P21462); assay: Agonist activity at human FPR1 expressed in HEK293-A cells assessed as ERK phosphorylation level incubated for 5 mins by ELISA assay; assay type: functional, cell-based; conditions: hek293-a; procedure, shortened: as §2
T4 sequence (P21462 whole entry): T3 sequence (whole entry)

SMILES | half-life at 1 µM [1] [h] | half-life at 1 µM [2] [h] | EC50 [3] [nM] | Emax [4] [%] | Emax [5] [%] | logD [6] | EC50 [7] [nM] | solubility kinetic [8] [µM] | EC50 [9] [nM] | Emax [10] [%] | Emax [11] | EC50 [12] | Kinetic_solubility ([8]; buffer) [µM]
CC(C)(C)OC(=O)N1CCC(CN2CCC(NC(=O)Nc3ccc(Br)cc3)C2=O)CC1 (stereo not drawn) | 0.317 | 0.317 | 2160 | 92 | 86 | > 4 | 400 | 53 (≈ 26.3 µg/mL) |  |  |  |  | 
Cc1nn(C)cc1N1CCC(NC(=O)Nc2ccc(Br)cc2)C1=O (stereo not drawn) | 2.87 | 3.05 | 740 | 98 |  | 2.6 | 142 | 9 (≈ 3.53 µg/mL) | 4880 | 90 | inactive | Not Active | 
CC(C)(C)OC(=O)N1CCC(N2CCC(NC(=O)Nc3ccc(Br)cc3)C2=O)CC1 (stereo not drawn) | 0.522 | 4.17 | 6300 | 93 | 42 | 4.6 | 730 | 61 (≈ 29.4 µg/mL) |  |  |  |  | 
Cc1nn(-c2ccccc2)c(C)c1N1CCC(NC(=O)Nc2ccc(Br)cc2)C1=O (stereo not drawn) | 0.633 | 3.15 | 400 | 95 | 150 | 4.6 | 280 | 57 (≈ 26.7 µg/mL) |  |  |  |  | 
CC(C)(C)OC(=O)N1CCC[C@H](N2CCC(NC(=O)Nc3ccc(Br)cc3)C2=O)C1 (stereo in doubt; 20) | 0.5 |  | 550 |  |  | 4.1 | 60 |  |  |  |  |  | 54
O=C(Nc1ccc(Br)cc1)NC1CCN(CC2CCNCC2)C1=O (stereo not drawn) | 2.33 | 6.35 | 3290 | 102 | 84 | 0.8 | 270 | 227 (≈ 89.7 µg/mL) |  |  |  |  | 
